pIC50: −log10 of the molar value. Active and inactive are the calls of the source. The calls are words filed in the database; no cut-off is given here.

Experiment [1] is filed under the species Mus musculus. Kind of experiment: Antipsoriatic activity in K14-VEGF transgenic mouse model of psoriasis assessed alleviation in lack of granular layer at 0.05% applied tropically over lesion for continuous 29 days by H and E staining method relative to vehicle control. It is filed as functional, organism-based. In outline:
(§1)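 Homozygous K14-VEGF mice, 3–4 months old, with moderate to serious psoriasis; n=3 per group. Cream with 0.05% compound or vehicle cream smeared on lesions. Head and neck tissue sections taken after 29 days of treatment and HE-stained. Baker pathological score from 5 random fields, given as mean and SD. Epidermal thickness from 8 random fields, given as mean ± SEM.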

For experiment [2], the species on record is Mus musculus. Kind of experiment: Antipsoriatic activity in K14-VEGF transgenic mouse model of psoriasis assessed as reduction in epidermal thickness at 0.05% applied tropically over lesion for continuous 29 days by H and E staining method relative to vehicle control. The experiment is classed as functional, organism-based. The procedure, abridged:
as §1

The species entered for experiment [3] is Mus musculus. In words: Antipsoriatic activity in K14-VEGF transgenic mouse model of psoriasis assessed as upper left quadrant FLT3+/CD11c+/B220+ pDC cells in psoriatic plaque lesion at 0.05% applied tropically over lesion for continuous 29 days by flow cytometric analysis (reference value: 58.4%). The experiment is classed as functional. (A flow cytometer gives signals particle by particle.)

Experiment [4] is filed under the species Mus musculus. In words: Antipsoriatic activity in K14-VEGF transgenic mouse model of psoriasis assessed as lower left quadrant FLT3+/CD11c+/B220+ pDC cells in psoriatic plaque lesion at 0.05% applied tropically over lesion for continuous 29 days by flow cytometric analysis (reference value: 4.97%). It is filed as functional.
For experiment [5], the species on record is Mus musculus. In words: Antipsoriatic activity in K14-VEGF transgenic mouse model of psoriasis assessed as recurrence of psoriatic symptoms at 0.05% applied tropically over lesion for continuous 21 days measured after 15 days of last dosage by macroscopic analysis relative to vehicle control. It is filed as functional, organism-based. In outline: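 Homozygous K14-VEGF mice, 3–4 months old, with moderate to serious psoriasis. Lesions smeared with cream with or without 0.05% compound for 3 weeks, then observed untreated for another 15 days. Head and neck photographed on days 0, 21 and 36 for macroscopic assessment.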

Experiment [6] has as its target T1, Receptor-type tyrosine-protein kinase FLT3 (Homo sapiens, UniProt P36888).
T1 sequence (P36888 whole entry): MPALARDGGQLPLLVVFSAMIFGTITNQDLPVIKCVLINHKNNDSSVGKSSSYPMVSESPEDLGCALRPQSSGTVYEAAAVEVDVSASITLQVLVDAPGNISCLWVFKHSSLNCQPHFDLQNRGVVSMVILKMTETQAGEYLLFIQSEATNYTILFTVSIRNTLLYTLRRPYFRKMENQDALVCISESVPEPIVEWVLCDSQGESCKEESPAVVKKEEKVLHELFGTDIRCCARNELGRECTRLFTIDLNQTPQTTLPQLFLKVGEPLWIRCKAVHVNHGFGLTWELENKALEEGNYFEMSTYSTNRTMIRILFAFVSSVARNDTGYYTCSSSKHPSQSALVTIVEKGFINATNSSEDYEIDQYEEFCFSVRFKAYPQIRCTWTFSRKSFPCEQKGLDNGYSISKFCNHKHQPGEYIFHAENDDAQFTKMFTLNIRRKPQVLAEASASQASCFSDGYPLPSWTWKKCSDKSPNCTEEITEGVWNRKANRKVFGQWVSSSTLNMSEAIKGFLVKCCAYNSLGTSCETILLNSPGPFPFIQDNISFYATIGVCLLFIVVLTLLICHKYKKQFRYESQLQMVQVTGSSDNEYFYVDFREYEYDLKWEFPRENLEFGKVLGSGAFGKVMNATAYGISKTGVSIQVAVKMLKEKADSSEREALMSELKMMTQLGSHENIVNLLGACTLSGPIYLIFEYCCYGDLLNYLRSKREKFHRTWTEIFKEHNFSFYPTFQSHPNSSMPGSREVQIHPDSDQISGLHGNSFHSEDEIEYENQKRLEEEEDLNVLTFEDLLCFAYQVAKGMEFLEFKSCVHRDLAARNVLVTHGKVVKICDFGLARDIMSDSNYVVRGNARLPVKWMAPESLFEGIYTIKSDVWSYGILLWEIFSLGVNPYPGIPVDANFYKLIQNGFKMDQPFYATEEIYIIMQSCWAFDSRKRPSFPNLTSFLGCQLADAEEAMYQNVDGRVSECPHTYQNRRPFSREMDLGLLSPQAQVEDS
Kind of experiment: Inhibition of recombinant human N-terminal GST-tagged FLT3 (564 to end residues) expressed by baculovirus in Sf21 insect cells measured after 10 mins in presence of [gamma-33P]ATP by scintillation counter method.

The species entered for experiment [7] is Mus musculus. In words: Antipsoriatic activity in K14-VEGF transgenic mouse model of psoriasis assessed as lower left quadrant FLT3+/CD11c+/MHC-II+ mDC cells in psoriatic plaque lesion at 0.05% applied tropically over lesion for continuous 29 days by flow cytometric analysis (reference value: 0%).

On to `CC(C)(C)c1cc(NC(=O)Nc2ccc(Oc3ncnc4[nH]ncc34)c(F)c2)no1`, for which the outcome in experiment [1] and in experiment [2] was Active. Further, the Activity in experiment [3] came out at 79.4%; in experiment [4], 11%; in experiment [7] it was 0%. In addition, the result in experiment [5] was inactive. Besides, the negative logarithm of the IC50 (pIC50) in experiment [6] is 8.30.

As a reminder, the pIC50 is −log10 of the IC50, conventionally taken in molar units.

These data come from ChEMBL document CHEMBL4428067, “Drug Discovery against Psoriasis: Identification of a New Potent FMS-like Tyrosine Kinase 3 (FLT3) Inhibitor, 1-(4-((1H-Pyrazolo[3,4-d]pyrimidin-4-yl)oxy)-3-fluorophenyl)-3-(5-(tert-butyl)isoxazol-3-yl)urea, That Showed Potent Activity in a Psoriatic Animal Model” (J Med Chem, 2016).
